# Source: ChEMBL document CHEMBL1145542, “Discovery of a new class of potent, selective, and orally bioavailable CRTH2 (DP2) receptor antagonists for the treatment of allergic inflammatory diseases” (J Med Chem, 2008)
# Legend:
# [1] = molecular target: T1, Prostaglandin D2 receptor 2 (Homo sapiens, UniProt Q9Y5Y4); experiment: Displacement of [3H]PGD2 from human CRTH2 receptor expressed in CHO cells; type: cell-based
# T1 sequence (Q9Y5Y4 whole entry): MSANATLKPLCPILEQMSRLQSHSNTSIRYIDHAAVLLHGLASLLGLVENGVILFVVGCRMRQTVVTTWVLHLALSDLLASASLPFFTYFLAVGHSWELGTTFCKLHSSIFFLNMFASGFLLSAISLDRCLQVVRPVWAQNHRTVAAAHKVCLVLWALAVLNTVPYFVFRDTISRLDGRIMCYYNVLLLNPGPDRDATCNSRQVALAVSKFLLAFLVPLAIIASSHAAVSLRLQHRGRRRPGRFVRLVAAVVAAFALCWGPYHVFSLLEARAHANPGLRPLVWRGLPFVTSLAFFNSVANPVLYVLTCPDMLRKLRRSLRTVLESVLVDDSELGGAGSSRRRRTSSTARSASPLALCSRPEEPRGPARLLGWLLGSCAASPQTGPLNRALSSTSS
# In short: (§1)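 Scintillation proximity competition assay: 2–5 µg human or mouse CRTH2 membranes (nitrogen-cavitation, differential centrifugation) with WGA-SPA beads and 1.5 nM [3H]PGD2 in 10 mM HEPES/KOH pH 7.4, 10 mM MnCl2, protease inhibitors, 1% Me2SO, 90 min shaking at room temperature. Nonspecific binding with 1 µM PGD2. Ki by Cheng–Prusoff, mean of ≥3 independent experiments.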
# [2] = molecular target: T2, Prostaglandin D2 receptor 2 (Mus musculus, UniProt Q9Z2J6); experiment: Displacement of [3H]PGD2 from mouse CRTH2 receptor expressed in HEK293 cells; type: cell-based; in short: as §1
# T2 sequence (Q9Z2J6 whole entry): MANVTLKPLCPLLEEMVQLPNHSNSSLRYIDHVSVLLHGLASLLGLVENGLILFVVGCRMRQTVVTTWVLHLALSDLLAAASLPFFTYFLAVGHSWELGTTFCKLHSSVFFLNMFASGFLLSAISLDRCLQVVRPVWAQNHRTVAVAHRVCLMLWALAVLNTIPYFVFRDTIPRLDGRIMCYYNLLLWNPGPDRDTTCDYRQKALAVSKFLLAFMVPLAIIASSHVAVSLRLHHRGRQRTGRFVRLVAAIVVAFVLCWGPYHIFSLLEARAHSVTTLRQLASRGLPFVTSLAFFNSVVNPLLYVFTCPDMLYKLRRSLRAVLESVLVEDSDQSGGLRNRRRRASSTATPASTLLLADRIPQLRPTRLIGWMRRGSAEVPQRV
# [3] = molecular target: T1, Prostaglandin D2 receptor 2; experiment: Antagonist activity at human CRTH2 receptor expressed in CHO cell membrane by [35S]GTP-gamma-S binding assay; type: functional, cell membranes
# In short: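 [35S]GTPγS binding at 30 °C on 10 µg human CRTH2 membranes in 20 mM HEPES/KOH pH 7.4, 10 mM MgCl2, 10 µg/mL saponin, 3 µM GDP, 150 mM NaCl, 2% Me2SO. PGD2 preincubation 10 min (antagonist mode: 80 nM PGD2), then 0.15 nM [35S]GTPγS for 30 min. Nonspecific binding with 10 µM GTPγS; stopped by centrifugation, scintillation counting.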
# [4] = Intrinsic clearance per mg of protein in human liver microsomes at 3 uM; type: ADME, Microsome
# In short: (§2)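 Rat or human liver microsomes (0.5 mg/mL final) in 0.1 M phosphate pH 7.4 with 3 µM compound (1% DMSO), preincubated at 37 °C, started with 1 mM NADPH. Quenched with cold acetonitrile at 0, 15, 30, 45 min; LC/MS-MS of compound disappearance gives intrinsic clearance.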
# [5] = Intrinsic clearance per mg of protein in rat liver microsomes at 3 uM; type: ADME, Microsome; in short: as §2
# [6] = Apparent permeability across human Caco-2 cell membrane at 10 uM; type: ADME, cell-based
# In short: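 Caco-2 monolayers grown 21 days on Transwell filters; TEER above 800 ohm·cm² required. 10 µM test compound in HBSS added apically (A to B) or basolaterally (B to A), 2 h at 37 °C. Both compartments sampled, analysed by LC/MS-MS.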
# [7] = Lipophilicity, log D of the compound; type: physicochemical; settings: octanol/water
# [8] = AUC (0 to last t) in rat at 1 mg/kg, iv; type: ADME, organism-based; parameters: time 0 - last, dose 1 mg/kg, route intravenous; settings: plasma
# In short: (§3)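 Male Sprague–Dawley or Janvier rats, three per route, dosed by oral gavage or iv bolus. Serial blood drawn through an indwelling carotid catheter up to 24 h post dose. Plasma pooled by time point, analysed by LC-MS/MS; non-compartmental analysis.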
# [9] = AUC (0 to last t) in rat at 5 mg/kg, po; type: ADME, organism-based; parameters: time 0 - last, dose 5 mg/kg, route oral; settings: plasma; in short: as §3
# [10] = AUC (0 to last t) in Beagle dog at 1 mg/kg, iv; type: ADME, organism-based, Canis lupus familiaris; parameters: time 0 - last, dose 1 mg/kg, route intravenous; settings: plasma
# In short: (§4)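 Three male beagle dogs, crossover design; 1 mg/kg given as a solution, iv bolus and oral gavage. Serial blood sampled up to 48 h post dose. Individual plasma samples analysed by LC-MS/MS; PK parameters derived by non-compartmental analysis.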
# [11] = AUC (0 to last t) in Beagle dog at 1 mg/kg, po; type: ADME, organism-based, Canis lupus familiaris; parameters: time 0 - last, dose 1 mg/kg, route oral; settings: plasma; in short: as §4
# [12] = Oral bioavailability in rat at 5 mg/kg; type: ADME, organism-based; settings: in vivo; in short: as §3
# [13] = Oral bioavailability in Beagle dog at 1 mg/kg; type: ADME, organism-based, Canis lupus familiaris; settings: in vivo; in short: as §4
# [14] = Cmax in rat at 1 mg/kg, iv; type: ADME, organism-based; parameters: dose 1 mg/kg, route intravenous; settings: in vivo; in short: as §3
# [15] = Cmax in rat at 5 mg/kg, po; type: ADME, organism-based; parameters: dose 5 mg/kg, route oral; settings: in vivo; in short: as §3
# [16] = Cmax in Beagle dog at 1 mg/kg, iv; type: ADME, organism-based, Canis lupus familiaris; parameters: dose 1 mg/kg, route intravenous; settings: in vivo; in short: as §4
# [17] = Tmax in rat at 1 mg/kg, iv; type: ADME, organism-based; parameters: dose 1 mg/kg, route intravenous; settings: in vivo; in short: as §3
# [18] = Tmax in rat at 5 mg/kg, po; type: ADME, organism-based; parameters: dose 5 mg/kg, route oral; settings: in vivo; in short: as §3
# [19] = Tmax in Beagle dog at 1 mg/kg, iv; type: ADME, organism-based, Canis lupus familiaris; parameters: dose 1 mg/kg, route intravenous; settings: in vivo; in short: as §4
# [20] = Half life in rat at 1 mg/kg, iv; type: ADME, organism-based; parameters: dose 1 mg/kg, route intravenous; settings: in vivo; in short: as §3
# [21] = Half life in rat at 5 mg/kg, po; type: ADME, organism-based; parameters: dose 5 mg/kg, route oral; settings: in vivo; in short: as §3
# [22] = Half life in Beagle dog at 1 mg/kg, iv; type: ADME, organism-based, Canis lupus familiaris; parameters: dose 1 mg/kg, route intravenous; settings: in vivo; in short: as §4
# [23] = Clearance in rat at 1 mg/kg, iv; type: ADME, organism-based; parameters: dose 1 mg/kg, route intravenous; settings: in vivo; in short: as §3
# [24] = Clearance in Beagle dog at 1 mg/kg, iv; type: ADME, organism-based, Canis lupus familiaris; parameters: dose 1 mg/kg, route intravenous; settings: in vivo; in short: as §4
# [25] = Volume of distribution at steady state in rat at 1 mg/kg, iv; type: ADME, organism-based; parameters: dose 1 mg/kg, route intravenous; settings: in vivo, read-out: Vdss; in short: as §3
# [26] = Volume of distribution at steady state in Beagle dog at 1 mg/kg, iv; type: ADME, organism-based, Canis lupus familiaris; parameters: dose 1 mg/kg, route intravenous; settings: in vivo, read-out: Vdss; in short: as §4
# [27] = molecular target: T3, Prostaglandin D2 receptor (Homo sapiens, UniProt Q13258); experiment: Inhibition of prostaglandin D2 receptor
# T3 sequence (Q13258 whole entry): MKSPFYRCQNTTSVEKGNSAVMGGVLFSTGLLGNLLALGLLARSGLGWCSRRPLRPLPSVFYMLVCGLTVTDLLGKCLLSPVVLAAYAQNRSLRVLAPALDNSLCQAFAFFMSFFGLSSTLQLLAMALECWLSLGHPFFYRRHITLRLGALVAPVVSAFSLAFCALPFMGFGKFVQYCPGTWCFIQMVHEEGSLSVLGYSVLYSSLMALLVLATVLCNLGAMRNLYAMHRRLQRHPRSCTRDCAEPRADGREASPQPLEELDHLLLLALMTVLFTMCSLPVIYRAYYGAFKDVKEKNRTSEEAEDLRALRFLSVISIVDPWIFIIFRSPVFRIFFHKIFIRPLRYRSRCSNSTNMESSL
# [28] = molecular target: Prostaglandin E2 receptor EP2 subtype (Homo sapiens, UniProt P43116); experiment: Inhibition of prostanoid EP2 receptor
# Sequence of Prostaglandin E2 receptor EP2 subtype (P43116 whole entry): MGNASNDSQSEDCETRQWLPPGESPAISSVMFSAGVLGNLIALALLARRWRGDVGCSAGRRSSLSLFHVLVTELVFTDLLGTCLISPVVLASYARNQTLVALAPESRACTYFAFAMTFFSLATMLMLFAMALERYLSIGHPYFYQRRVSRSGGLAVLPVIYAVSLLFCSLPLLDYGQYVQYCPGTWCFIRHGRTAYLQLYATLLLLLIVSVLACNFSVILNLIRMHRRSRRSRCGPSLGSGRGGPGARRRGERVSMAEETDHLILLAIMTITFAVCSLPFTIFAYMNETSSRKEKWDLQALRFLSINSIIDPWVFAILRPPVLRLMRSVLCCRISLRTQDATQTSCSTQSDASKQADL
# [29] = Inhibition of prostanoid EP3 receptor
# [30] = Inhibition of prostanoid EP4 receptor
# [31] = Inhibition of prostanoid FP receptor
# [32] = Cmax in Beagle dog at 1 mg/kg, po; settings: in vivo
# [33] = Tmax in Beagle dog at 1 mg/kg, po; settings: in vivo
# [34] = molecular target: T4, Cytochrome P450 1A2 (Homo sapiens, UniProt P05177); experiment: Inhibition of human recombinant CYP1A2; type: ADME
# T4 sequence (P05177 whole entry): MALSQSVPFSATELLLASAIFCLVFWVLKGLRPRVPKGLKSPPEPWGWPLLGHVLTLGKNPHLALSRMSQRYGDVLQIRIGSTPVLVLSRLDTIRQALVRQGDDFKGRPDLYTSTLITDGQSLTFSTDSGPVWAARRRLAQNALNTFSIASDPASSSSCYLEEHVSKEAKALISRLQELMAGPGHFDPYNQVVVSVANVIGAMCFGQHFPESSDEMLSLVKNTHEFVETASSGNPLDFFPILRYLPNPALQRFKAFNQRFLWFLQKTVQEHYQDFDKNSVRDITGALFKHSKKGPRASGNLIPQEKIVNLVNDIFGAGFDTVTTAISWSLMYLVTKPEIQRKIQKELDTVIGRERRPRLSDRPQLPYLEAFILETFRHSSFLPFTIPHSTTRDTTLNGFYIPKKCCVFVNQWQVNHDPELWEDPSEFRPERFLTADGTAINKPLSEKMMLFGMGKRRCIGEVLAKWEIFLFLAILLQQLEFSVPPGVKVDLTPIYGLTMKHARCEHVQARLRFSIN
# In short: (§5)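 Human recombinant CYP1A2, 2C9, 2C19, 2D6 and 3A4, each turning an isoform-specific fluorogenic substrate into a fluorescent product; test compound up to 10 µM final in 1% DMSO; fluorescence read-out.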
# [35] = molecular target: Cytochrome P450 2C19 (Homo sapiens, UniProt P33261); experiment: Inhibition of human recombinant CYP2C19; type: ADME; in short: as §5
# Sequence of Cytochrome P450 2C19 (P33261 whole entry): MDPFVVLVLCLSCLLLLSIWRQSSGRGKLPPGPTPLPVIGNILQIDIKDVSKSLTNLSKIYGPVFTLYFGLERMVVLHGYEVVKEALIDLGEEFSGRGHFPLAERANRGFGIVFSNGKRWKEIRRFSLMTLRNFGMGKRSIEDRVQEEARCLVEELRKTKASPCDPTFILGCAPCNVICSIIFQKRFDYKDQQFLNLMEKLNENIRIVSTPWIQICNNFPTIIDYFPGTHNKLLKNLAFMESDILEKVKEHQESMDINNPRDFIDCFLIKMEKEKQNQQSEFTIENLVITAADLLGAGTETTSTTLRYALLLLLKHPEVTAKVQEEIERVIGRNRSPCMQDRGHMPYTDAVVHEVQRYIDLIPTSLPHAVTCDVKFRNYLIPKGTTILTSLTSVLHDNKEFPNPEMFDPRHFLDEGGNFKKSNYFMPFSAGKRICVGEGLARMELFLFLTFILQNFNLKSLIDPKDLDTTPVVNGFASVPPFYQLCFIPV
# [36] = molecular target: Cytochrome P450 2C9 (Homo sapiens, UniProt P11712); experiment: Inhibition of human recombinant CYP2C9; type: ADME; in short: as §5
# Sequence of Cytochrome P450 2C9 (P11712 whole entry): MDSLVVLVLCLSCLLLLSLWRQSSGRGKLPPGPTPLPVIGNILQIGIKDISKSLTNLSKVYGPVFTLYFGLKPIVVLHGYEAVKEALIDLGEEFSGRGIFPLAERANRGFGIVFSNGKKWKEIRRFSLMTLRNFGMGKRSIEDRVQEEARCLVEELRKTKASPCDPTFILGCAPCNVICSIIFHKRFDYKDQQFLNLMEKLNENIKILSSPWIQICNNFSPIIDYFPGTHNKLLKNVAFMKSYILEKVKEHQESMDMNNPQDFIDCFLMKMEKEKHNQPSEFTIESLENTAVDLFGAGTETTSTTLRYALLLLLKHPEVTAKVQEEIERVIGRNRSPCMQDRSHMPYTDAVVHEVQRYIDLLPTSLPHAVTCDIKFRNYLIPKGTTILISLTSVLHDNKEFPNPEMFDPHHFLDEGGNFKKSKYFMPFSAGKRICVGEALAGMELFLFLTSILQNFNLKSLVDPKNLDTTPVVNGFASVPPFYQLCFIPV
# [37] = molecular target: Cytochrome P450 2D6 (Homo sapiens, UniProt P10635); experiment: Inhibition of human recombinant CYP2D6; type: ADME; in short: as §5
# Sequence of Cytochrome P450 2D6 (P10635 whole entry): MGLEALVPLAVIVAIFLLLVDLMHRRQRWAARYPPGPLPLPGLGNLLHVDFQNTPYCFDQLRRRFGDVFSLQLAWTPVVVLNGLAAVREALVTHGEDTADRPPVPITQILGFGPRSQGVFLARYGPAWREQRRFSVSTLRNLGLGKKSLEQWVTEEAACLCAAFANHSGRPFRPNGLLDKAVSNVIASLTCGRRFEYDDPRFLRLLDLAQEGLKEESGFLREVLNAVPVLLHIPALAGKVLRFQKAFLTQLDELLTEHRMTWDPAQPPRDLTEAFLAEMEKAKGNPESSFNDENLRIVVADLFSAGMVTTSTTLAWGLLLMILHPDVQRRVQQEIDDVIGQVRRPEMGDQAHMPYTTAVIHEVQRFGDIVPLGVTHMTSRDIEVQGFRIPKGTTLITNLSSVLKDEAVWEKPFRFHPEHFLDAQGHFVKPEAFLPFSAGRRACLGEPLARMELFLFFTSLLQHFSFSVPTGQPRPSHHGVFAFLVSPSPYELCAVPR
# [38] = molecular target: Cytochrome P450 3A4 (Homo sapiens, UniProt P08684); experiment: Inhibition of human recombinant CYP3A4; type: ADME; in short: as §5
# Sequence of Cytochrome P450 3A4 (P08684 whole entry): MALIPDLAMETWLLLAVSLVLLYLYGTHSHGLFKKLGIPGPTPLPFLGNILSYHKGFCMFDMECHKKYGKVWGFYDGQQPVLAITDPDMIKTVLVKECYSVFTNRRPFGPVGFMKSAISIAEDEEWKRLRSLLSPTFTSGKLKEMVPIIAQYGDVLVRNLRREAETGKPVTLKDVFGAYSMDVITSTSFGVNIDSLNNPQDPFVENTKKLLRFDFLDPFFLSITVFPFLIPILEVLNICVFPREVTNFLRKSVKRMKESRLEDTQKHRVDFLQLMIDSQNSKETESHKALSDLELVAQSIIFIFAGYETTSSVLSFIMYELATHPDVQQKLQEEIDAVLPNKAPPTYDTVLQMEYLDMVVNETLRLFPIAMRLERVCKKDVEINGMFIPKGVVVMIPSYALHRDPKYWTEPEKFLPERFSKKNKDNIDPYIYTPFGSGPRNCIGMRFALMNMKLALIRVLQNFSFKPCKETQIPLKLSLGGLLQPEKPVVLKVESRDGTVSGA
compound,measurement,setting,value
O=C(O)CN1C(=O)[C@@]2(CC(=O)N(Cc3cc(Cl)ccc3F)C2=O)c2cc(Cl)ccc21,Ki,[1],5.3 nM
same,Ki,[2],5 nM
same,IC50,[3],66 nM
same,microsomal CLint at 3 µM,[4],5 µL/min/mg
same,microsomal CLint at 3 µM,[5],19 µL/min/mg
same,Papp at 10 µM,[6],26.4 ×10⁻⁶ cm/s
same,logD,[7],-0.5
same,AUC(0-t),[8],1180 ng·h/mL
same,AUC(0-t),[9],1910 ng·h/mL
same,AUC(0-t),[10],637 ng·h/mL
same,AUC(0-t),[11],339 ng·h/mL
same,bioavailability,[12],32%
same,bioavailability,[13],52%
same,Cmax,[14],1700 ng/mL
same,Cmax,[15],163 ng/mL
same,Cmax,[16],1950 ng/mL
same,Tmax,[17],0 h
same,Tmax,[18],1.5 h
same,Tmax,[19],0 h
same,half-life,[20],13 h
same,half-life,[21],5.4 h
same,half-life,[22],3 h
same,clearance,[23],11.7 mL/min/kg
same,clearance,[24],33.3 mL/min/kg
same,Vd,[25],7 L/kg
same,Vd,[26],5 L/kg
same,IC50,[27],> 30000 nM
same,IC50,[28],> 30000 nM
same,IC50,[29],> 30000 nM
same,IC50,[30],> 30000 nM
same,IC50,[31],> 30000 nM
same,Cmax,[32],68.8 ng/mL
same,Tmax,[33],2.67 h
O=C(O)CN1C(=O)C2(CC(=O)N(Cc3ccccc3)C2=O)c2cc(Cl)ccc21 (stereo not drawn),Ki,[1],196 nM
same,Ki,[2],150 nM
same,IC50,[3],418 nM
same,microsomal CLint at 3 µM,[5],9 µL/min/mg
same,IC50,[34],> 10000 nM
same,IC50,[35],> 10000 nM
same,IC50,[36],> 10000 nM
same,IC50,[37],> 10000 nM
same,IC50,[38],> 10000 nM
same,Papp at 10 µM,[6],3 ×10⁻⁶ cm/s
